Assay [1] in a line: reduced viability of SK-BR-3 breast cancer cells – cell-based, 24 h, human, pilot screen (AID 572;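 active = viability at or below 10% of carrier control in both of two separate runs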;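 also: compound exposure lasted between 18 and 24 h rather than exactly 24 h; 100% = carrier-treated control wells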). The conditions noted are these: SK-BR-3 viability, CellTiter-Glo luminescence, at 10 µM, stronger effect = lower value.
Assay [2] is described as follows: HUVEC growth inhibition – cell-based, human, primary screen (AID 575;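 active = viability at or below 30% in both replicate assays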;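 also: 100% = median of untreated cell wells with 0.1% DMSO on each plate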). As to conditions: HUVEC proliferation, CellTiter-Glo luminescence, 72 h; at 10 µM; stronger effect = lower value. The method, boiled down: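 Material: primary human umbilical vein endothelial cells / Schedule: 72 h exposure, 37 °C, 5% CO2, 30 min RT equilibration / Signal: ATP-based CellTiter-Glo luminescent read / Read-out basis: percent of median DMSO-control luminescence / Control set: 32 DMSO-only cell-control wells (high), 32 MePR drug-control wells (low) per plate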
For orientation: In ATP-based viability assays light output follows the ATP content of the culture.

Assay [3] in a line: H69AR cell proliferation blockers – human, duplicate replicates, primary screen (AID 580).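 Also: 100% = mean luminescence of untreated wells and 0% = no signal.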 As to conditions: H69AR lung tumor cells viability, ATP luminescence, 72 h; at 10 µM; stronger effect = lower value.
A short description of assay [4]: MRP1 drug-resistance reversers in H69AR cells – cell-based, doxorubicin co-treatment, pilot screen (AID 601;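 active = viability loss from added drug above about 55%, and viability with drug at most 40%, in both replicates, limit read from the data, passing the limit was not always enough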). As to conditions: CellTiter-Glo, 72 h, at 10 µM; for differential viability (reversal): stronger effect = higher value.
Assay [5] can be described thus: yeast transport mutant growth inhibition pilot in 384-well plates, post-Golgi transport modulator project (AID 636; in the data active = inhibition above about 31%). The conditions noted are these: absorbance 615 nm, about 18 h, stronger effect = higher value.
Assay [6] in a line: growth suppression of yeast trafficking mutant, preliminary HTS, modulators of trafficking downstream of Golgi apparatus project, 1536-format plate, OD 615 nm (AID 637; in the data active = inhibition above about 30%). As to conditions: yeast transport mutant growth, absorbance 615 nm, 18 h; stronger effect = higher value.
The mark [7] stands for this setting: H69AR cells + 2 uM doxorubicin, measured here: viability with 2 uM doxorubicin, stronger effect = lower value.
[8] abbreviates: H69AR cells, compound alone cytotoxicity.

Active and inactive are the calls of the source.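 The calls were made as follows, unless noted: active = viability at or under a set limit in both replicates, limit being median viability minus 3 SD (cut at about 48% in these data, passing the limit was not always enough); inconclusive = at or under the limit in just one replicate; inactive = at or above the limit in both replicates.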

Usually viability stands for a read-out of living cells in per cent, often relative to untreated cells. In general, inhibition refers to the drop in the measured response relative to a control, in per cent. As to `O=C(C1CCN(S(=O)(=O)c2cnc[nH]2)CC1)N1CCN(c2ncccn2)CC1`, the viability in assay [1] was 112% (inactive); in assay [2], 111% (inactive); in assay [3], 102% (inactive); in assay [4] (setting [7]) it was 82.8%; in assay [4] (setting [8]), 102%. Moreover, the differential viability (reversal) in assay [4] (H69AR cells + 2 uM doxorubicin) is 19.5% (inactive). The inhibition was -5.33% (inactive) in assay [5] and 0% (inactive) in assay [6].
Consider `O=C(O)C(c1ccccc1)N1CCCC1` (centres undefined), for which the viability in assay [1] was 106% (inactive); in assay [2] it was 102% (inactive); in assay [3] it was 95.9% (inactive); in assay [4] (setting [7]) it was 79.5%; in assay [4] (setting [8]), 95.9%. Moreover, in assay [4] (H69AR cells + 2 uM doxorubicin), the differential viability (reversal) is 16.4% (inactive). Further, the inhibition in assay [5] is -5.6% (inactive); in assay [6], -3.64% (inactive).
As to `CC(=O)C1=C(NC(=O)c2ccccc2F)C[C@@H]2[C@H]1C2(C)C`, the viability in assay [1] is 90% (inactive); in assay [2], 99.2% (inactive); in assay [3] it was 91.3% (inactive); in assay [4] (setting [7]) it was 89.5%; in assay [4] (setting [8]), 91.3%. In addition, the differential viability (reversal) in assay [4] (H69AR cells + 2 uM doxorubicin) was 1.76% (inactive). In addition, the figures for the inhibition in assay [5] and in assay [6] were -10.7% (inactive) and -3.55% (inactive), respectively.
In the case of `COc1ccc(N2C(=O)c3cccc4cccc(c34)C2=O)nn1`, the viability is 82% (inactive) in assay [1]; 90.8% (inactive) in assay [2]; 92.3% (inactive) in assay [3]; 100% in assay [4] (setting [7]); 92.3% in assay [4] (setting [8]). In addition, in assay [4] (H69AR cells + 2 uM doxorubicin), the differential viability (reversal) is -7.67% (inactive). The figures for the inhibition in assay [5] and in assay [6] were -5.89% (inactive) and 5.09% (inactive), respectively.
Take `C=CCc1ccccc1OCC(O)CN1CCN(Cc2ccc3c(c2)OCO3)CC1` (centres undefined): the viability in assay [1] was 101% (inactive); in assay [2] it was 73.8% (inactive); in assay [3], 70.1% (inactive); in assay [4] (setting [7]), 76%; in assay [4] (setting [8]), 70.1%. In addition, in assay [4] (H69AR cells + 2 uM doxorubicin), the differential viability (reversal) was -5.96% (inactive). Also, the inhibition in assay [5] is 59.1% (active); in assay [6], 58.4% (active).
Consider `CCCNC(=O)C1CN(S(=O)(=O)c2ccccc2)CCN1S(=O)(=O)c1ccccc1` (centres undefined), for which the viability in assay [1] is 103% (inactive); in assay [2], 108% (inactive); in assay [3], 99.2% (inactive); in assay [4] (setting [7]), 89.4%; in assay [4] (setting [8]), 99.2%. Besides, the differential viability (reversal) in assay [4] (H69AR cells + 2 uM doxorubicin) was 9.82% (inactive). Besides, the inhibition in assay [5] is 4.42% (inactive); in assay [6] it was 3.77% (inactive).
As to `COc1ccccc1OCc1nc2ccccc2[nH]1`, the viability in assay [1] is 69% (inactive); in assay [2], 88.5% (inactive); in assay [3], 99.3% (inactive); in assay [4] (setting [7]), 104%; in assay [4] (setting [8]) it was 99.3%. The differential viability (reversal) in assay [4] (H69AR cells + 2 uM doxorubicin) was -5.04% (inactive). For the same molecule, the inhibition is -6.16% (inactive) in assay [5] and -0.55% (inactive) in assay [6].
On to `CCSC(SCC)[C@H](O)[C@@H](O)[C@H](O)[C@H](O)CO`, for which the viability in assay [1] was 103% (inactive); in assay [2], 104% (inactive); in assay [3] it was 101% (inactive); in assay [4] (setting [7]) it was 94.8%; in assay [4] (setting [8]), 101%. In addition, the differential viability (reversal) in assay [4] (H69AR cells + 2 uM doxorubicin) was 6.02% (inactive). In addition, the inhibition in assay [5] was -5.19% (inactive); in assay [6], 0% (inactive).
On to `COC(=O)Cn1cnc2sc(C)c(S(=O)(=O)N3CCC(C)CC3)c2c1=O`, for which the viability was 85% (inactive) in assay [1]; 98.4% (inactive) in assay [2]; 91.3% (inactive) in assay [3]; 97.1% in assay [4] (setting [7]); 91.3% in assay [4] (setting [8]). Moreover, the differential viability (reversal) in assay [4] (H69AR cells + 2 uM doxorubicin) is -5.84% (inactive). Moreover, the inhibition in assay [5] was -1.64% (inactive); in assay [6], -0.91% (inactive).
Regarding `CCCc1cc(N2CCCC2)n2nc(C)c(-c3ccccc3)c2n1`, the viability was 64% (inactive) in assay [1]; 94.7% (inactive) in assay [2]; 76.6% (inactive) in assay [3]; 80.2% in assay [4] (setting [7]); 76.6% in assay [4] (setting [8]). The differential viability (reversal) in assay [4] (H69AR cells + 2 uM doxorubicin) is -3.64% (inactive). Moreover, the figures for the inhibition in assay [5] and in assay [6] were -4.93% (inactive) and 5.27% (inactive), respectively.
For `CN(Cc1nc(-c2ccncc2)no1)S(=O)(=O)c1ccc(Cl)cc1`, the viability in assay [1] is 115% (inactive); in assay [2] it was 87.2% (inactive); in assay [3], 88.9% (inactive); in assay [4] (setting [7]) it was 98%; in assay [4] (setting [8]), 88.9%. For the same molecule, the differential viability (reversal) in assay [4] (H69AR cells + 2 uM doxorubicin) was -9.07% (inactive). Further, the inhibition in assay [5] was 1.78% (inactive); in assay [6], 13.6% (inactive).
As for `CCOC(=O)C1=C(N)OC2=C(C(=O)CC(C)(C)C2)C1c1ccco1` (centres undefined), the viability in assay [1] was 90% (inactive); in assay [2], 97.3% (inactive); in assay [3] it was 87.8% (inactive); in assay [4] (setting [7]), 84%; in assay [4] (setting [8]) it was 87.8%. Also, in assay [4] (H69AR cells + 2 uM doxorubicin), the differential viability (reversal) is 3.79% (inactive). Further, the results for the inhibition in assay [5] and in assay [6] were 1.04% (inactive) and 3.28% (inactive), respectively.
For the molecule `COCCn1nnnc1C(c1cc2ccc(OC)cc2[nH]c1=O)N1CCc2ccccc2C1` (centres undefined), the viability in assay [1] was 89% (inactive); in assay [2], 90.4% (inactive); in assay [3] it was 85.6% (inactive); in assay [4] (setting [7]), 98.9%; in assay [4] (setting [8]), 85.6%. In addition, in assay [4] (H69AR cells + 2 uM doxorubicin), the differential viability (reversal) was -13.3% (inactive). The inhibition in assay [5] is -1.64% (inactive); in assay [6], 4.52% (inactive).
Take `O=C(c1nn2cccnc2c1Cl)N1CCN(c2ccccc2)CC1`: the viability was 66% (inactive) in assay [1]; 102% (inactive) in assay [2]; 108% (inactive) in assay [3]; 97.8% in assay [4] (setting [7]); 108% in assay [4] (setting [8]). In assay [4] (H69AR cells + 2 uM doxorubicin), the differential viability (reversal) was 10.1% (inactive). The figures for the inhibition in assay [5] and in assay [6] were -6.99% (inactive) and 3.82% (inactive), respectively.
Take `Cc1noc(NS(=O)(=O)c2ccc(N)cc2)c1C`: the viability in assay [1] is 97% (inactive); in assay [2] it was 91% (inactive); in assay [3] it was 105% (inactive); in assay [4] (setting [7]), 89.1%; in assay [4] (setting [8]), 105%. In addition, the differential viability (reversal) in assay [4] (H69AR cells + 2 uM doxorubicin) is 15.7% (inactive). Further, the inhibition in assay [5] was 2.34% (inactive); in assay [6], -1.5% (inactive).
With `Cn1ncc2c(Nc3ccccc3Br)ncnc21`, the viability in assay [1] was 109% (inactive); in assay [2], 101% (inactive); in assay [3] it was 106% (inactive); in assay [4] (setting [7]) it was 92.8%; in assay [4] (setting [8]) it was 106%. The differential viability (reversal) in assay [4] (H69AR cells + 2 uM doxorubicin) is 13.5% (inactive). Further, the inhibition in assay [5] is -7.67% (inactive); in assay [6], -2.55% (inactive).
As to `O=C(CN1CCN(c2nc(-c3ccc(Cl)cc3)cs2)CC1)NCc1ccco1`, the viability is 67% (inactive) in assay [1]; 95.6% (inactive) in assay [2]; 97.9% (inactive) in assay [3]; 94.8% in assay [4] (setting [7]); 97.9% in assay [4] (setting [8]). For the same molecule, the differential viability (reversal) in assay [4] (H69AR cells + 2 uM doxorubicin) is 3.06% (inactive). Moreover, the results for the inhibition in assay [5] and in assay [6] were -5.07% (inactive) and -2.18% (inactive), respectively.
As for `O=C(CSc1nnc(-c2ccco2)n1CC1CCCO1)N1CCCCC1` (centres undefined), the viability in assay [1] was 94% (inactive); in assay [2] it was 106% (inactive); in assay [3], 97.6% (inactive); in assay [4] (setting [7]), 92.7%; in assay [4] (setting [8]) it was 97.6%. The differential viability (reversal) in assay [4] (H69AR cells + 2 uM doxorubicin) was 4.84% (inactive). The inhibition in assay [5] is -3.6% (inactive); in assay [6], 0.36% (inactive).
